# Test results published in PubChem BioAssay.
# Calls of active or inactive are those of the source.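 Rule for the calls, unless noted: active = viability at or under a set limit in both replicates, limit being median viability minus 3 SD (cut at about 48% in these data, passing the limit was not always enough); inconclusive = at or under the limit in just one replicate; inactive = at or above the limit in both replicates.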
# Key:
# [1] = reducers of endogenous Her2 protein level, primary screen, SKBR3 breast tumor cells, AlphaScreen, ATP viability (AID 461;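 active = Her2 level under about 52% in both replicate screens, with viability over 70% of control, limit read from the data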;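 for Her2 level: lower value means less Her2 protein in the cells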;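 for viability: percent of carrier control wells set as 100% viability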); details: 18-24 h, measured here: SKBR3 viability, ATP luminescence, at 10 µM
# [2] = biological target: Receptor tyrosine-protein kinase erbB-2 (Homo sapiens) (UniProt P04626); experiment: as above; details: 18-24 h, at 10 µM, stronger effect = lower value
# [3] = SK-BR-3 cell growth inhibitors, pilot screen, 24 h, human (AID 572;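 active = viability at or below 10% of carrier control in both of two separate runs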;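 note: compound exposure lasted between 18 and 24 h rather than exactly 24 h; 100% = carrier-treated control wells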); details: SK-BR-3 viability, CellTiter-Glo luminescence, at 10 µM, stronger effect = lower value
# [4] = HUVEC growth inhibition – cell-based, human, primary screen (AID 575;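 active = viability at or below 30% in both replicate assays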;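 note: 100% = median of untreated cell wells with 0.1% DMSO on each plate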); details: HUVEC proliferation, CellTiter-Glo luminescence, 72 h; at 10 µM; stronger effect = lower value
# Outline: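 system = HUVEC primary cells | amount = 1250 cells/well | buffer or medium = supplemented EBM, 2% fetal bovine serum | dosing = single-point 10 µM, DMSO 0.1% final | times = 72 h compound incubation | detection = CTG luminescence | read-out = % viability relative to median vehicle-well signal on each plate | control set = vehicle and MePR control wells | format = collagen-coated 384-well format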
# [5] = growth inhibitors of H69AR lung tumor, primary screen, human, duplicate replicates (AID 580); details: H69AR lung tumor cells viability, ATP luminescence, 72 h; at 10 µM; stronger effect = lower value;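 note: 100% = mean luminescence of untreated wells and 0% = no signal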
# [6] = reversal of MRP1-mediated doxorubicin resistance, pilot screen, H69AR cells, doxorubicin co-treatment (AID 601;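 active = viability loss from added drug above about 55%, and viability with drug at most 40%, in both replicates, limit read from the data, passing the limit was not always enough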); details: CellTiter-Glo, 72 h, at 10 µM; for differential viability (reversal): stronger effect = higher value
# [7] = 384-well plate pilot, post-Golgi transport modulator project, inhibition of yeast transport mutant growth (AID 636; in the data active = inhibition above about 31%); details: absorbance 615 nm, about 18 h, stronger effect = higher value
# [8] = growth suppression of yeast trafficking mutant, preliminary HTS, modulators of trafficking downstream of Golgi apparatus project, 1536-format plate, OD 615 nm (AID 637; in the data active = inhibition above about 30%); details: yeast transport mutant growth, absorbance 615 nm, 18 h; stronger effect = higher value
# [9] = H69AR cells + 2 uM doxorubicin, measured here: viability with 2 uM doxorubicin, stronger effect = lower value
# [10] = H69AR cells, compound alone cytotoxicity
# Chain of Receptor tyrosine-protein kinase erbB-2 (Homo sapiens) (P04626 whole entry, looked up): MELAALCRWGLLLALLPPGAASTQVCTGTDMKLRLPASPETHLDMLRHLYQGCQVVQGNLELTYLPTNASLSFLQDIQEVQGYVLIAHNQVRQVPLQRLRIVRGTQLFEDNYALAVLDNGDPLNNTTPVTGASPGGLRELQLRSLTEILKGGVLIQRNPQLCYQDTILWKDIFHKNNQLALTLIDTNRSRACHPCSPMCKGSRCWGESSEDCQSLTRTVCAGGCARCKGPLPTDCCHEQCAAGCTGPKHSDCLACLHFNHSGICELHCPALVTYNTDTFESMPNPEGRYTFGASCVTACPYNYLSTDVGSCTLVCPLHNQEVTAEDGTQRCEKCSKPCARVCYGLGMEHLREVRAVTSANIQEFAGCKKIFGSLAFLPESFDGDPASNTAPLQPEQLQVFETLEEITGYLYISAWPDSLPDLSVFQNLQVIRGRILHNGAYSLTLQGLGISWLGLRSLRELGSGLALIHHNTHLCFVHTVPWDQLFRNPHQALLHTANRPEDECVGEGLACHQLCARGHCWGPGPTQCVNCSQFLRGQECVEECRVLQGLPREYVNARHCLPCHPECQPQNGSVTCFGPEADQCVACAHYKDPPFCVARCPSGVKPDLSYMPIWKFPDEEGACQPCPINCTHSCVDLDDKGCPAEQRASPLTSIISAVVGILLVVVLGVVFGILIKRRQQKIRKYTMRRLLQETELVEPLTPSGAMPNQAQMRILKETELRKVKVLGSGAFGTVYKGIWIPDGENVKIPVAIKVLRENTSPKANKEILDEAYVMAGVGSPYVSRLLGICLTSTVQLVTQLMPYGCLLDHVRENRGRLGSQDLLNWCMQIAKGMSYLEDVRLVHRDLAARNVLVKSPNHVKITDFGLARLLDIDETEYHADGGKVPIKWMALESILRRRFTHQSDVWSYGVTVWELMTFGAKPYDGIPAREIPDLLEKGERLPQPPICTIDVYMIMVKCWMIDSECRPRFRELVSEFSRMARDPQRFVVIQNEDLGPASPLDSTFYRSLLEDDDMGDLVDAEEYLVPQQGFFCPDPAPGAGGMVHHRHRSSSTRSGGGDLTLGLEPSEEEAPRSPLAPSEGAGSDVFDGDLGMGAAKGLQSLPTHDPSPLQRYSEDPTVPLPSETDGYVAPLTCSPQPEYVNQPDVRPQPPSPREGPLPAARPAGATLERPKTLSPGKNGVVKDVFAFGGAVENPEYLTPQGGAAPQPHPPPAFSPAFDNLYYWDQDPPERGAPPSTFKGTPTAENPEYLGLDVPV
SMILES,viability [1],Her2 level [2],viability [3],viability [4],viability [5],differential viability (reversal) ([6]; H69AR cells + 2 uM doxorubicin),"viability [6, 9]","viability [6, 10]",inhibition [7],inhibition [8]
COc1ccc(OC)c(S(=O)(=O)Nc2ccc(C(N)=O)cc2)c1,98.5%,91% (inactive),98.5% (inactive),110% (inactive),94% (inactive),5.67% (inactive),88.4%,94%,-4.61% (inactive),-2.3% (inactive)
O=C(c1ccco1)N(Cc1cc2ccccc2[nH]c1=O)C1CCCCC1,98.5%,103% (inactive),98.5% (inactive),91.7% (inactive),95% (inactive),12.9% (inactive),82.1%,95%,0.39% (inactive),-6.35% (inactive)
O=C1CCc2nc3sc4c(c3c(=O)n2N1)CCCC4,86.5%,100% (inactive),86.5% (inactive),85.9% (inactive),91.3% (inactive),1.12% (inactive),90.2%,91.3%,-1.05% (inactive),-7.14% (inactive)
NC(=O)C1(N2CCCCC2)CCN(Cc2ccccc2Cl)CC1,102%,77% (inactive),102% (inactive),87.8% (inactive),83.8% (inactive),3.07% (inactive),80.8%,83.8%,-6.62% (inactive),-1.17% (inactive)
CCC1Oc2ccccc2N(CC(=O)Nc2ccc(OC)cc2OC)C1=O (stereo not given),90.5%,95.5% (inactive),90.5% (inactive),106% (inactive),100% (inactive),15% (inactive),85.3%,100%,-2.24% (inactive),-1.09% (inactive)
CC(C)OC(=O)CN1C(=O)C(C)(C)Oc2ccc(C(=O)NC3CC3)cc21,96%,92.5% (inactive),96% (inactive),93.1% (inactive),91.6% (inactive),-2.77% (inactive),94.3%,91.6%,-3.2% (inactive),1.94% (inactive)
COc1ccc(C2C(=O)N(C3CCCCC3)CC(=O)N2Cc2ccco2)cc1 (stereo not given),110%,91.5% (inactive),110% (inactive),95.9% (inactive),97.7% (inactive),18.2% (inactive),79.5%,97.7%,-6.67% (inactive),1.45% (inactive)
c1ccc(CCc2nc(-c3cccnc3)no2)cc1,86.5%,73% (inactive),86.5% (inactive),108% (inactive),92.9% (inactive),1.11% (inactive),91.8%,92.9%,-4.27% (inactive),1.31% (inactive)
CCSc1nc2ccccc2n1CC(N)=O,102%,81% (inactive),102% (inactive),96.5% (inactive),88.8% (inactive),6.57% (inactive),82.2%,88.8%,-9.04% (inactive),1.9% (inactive)
Cc1cc2ncn(C(=O)c3c(-c4ccccc4)noc3C)c2cc1C,102%,110% (inactive),102% (inactive),76.8% (inactive),81.8% (inactive),4.1% (inactive),77.7%,81.8%,0.13% (inactive),-6.23% (inactive)
Cc1oc2nc(SCCCC(=O)NCCCO)nc(N)c2c1C,91.5%,85% (inactive),91.5% (inactive),103% (inactive),107% (inactive),7.75% (inactive),98.8%,107%,-0.79% (inactive),4.75% (inactive)
CN(C(=O)COC(=O)C1CCN(S(=O)(=O)c2cccs2)CC1)C1CCS(=O)(=O)C1 (stereo not given),118%,127% (inactive),118% (inactive),94.9% (inactive),99.8% (inactive),12.6% (inactive),87.2%,99.8%,-4.4% (inactive),-7.74% (inactive)
COc1ccc(Cc2nc(-c3ccc(NC(=O)c4cccnc4)cc3)no2)cc1,109%,84.5% (inactive),109% (inactive),123% (inactive),17.7% (active),-0.01% (inactive),17.7%,17.7%,-7.7% (inactive),7.94% (inactive)
O=C(Oc1cccc2cccnc12)c1cccc(-n2cnnn2)c1,104%,82% (inactive),104% (inactive),60.3% (inactive),91.9% (inactive),15.1% (inactive),76.8%,91.9%,-2.53% (inactive),5.97% (inactive)
COCCn1c(C)cc(C(=O)COC(=O)c2n[nH]c3ccccc23)c1C,97.5%,84% (inactive),97.5% (inactive),92.5% (inactive),81.3% (inactive),-2.8% (inactive),84.1%,81.3%,-8.24% (inactive),0.98% (inactive)
CCOC(=O)c1cc2cc(F)ccc2nc1C,103%,112% (inactive),103% (inactive),120% (inactive),108% (inactive),20.9% (inactive),87.1%,108%,-0.93% (inactive),-5.9% (inactive)
CCN1CCN(c2nc3c(C)cccn3c(=O)c2/C=C(\C#N)S(=O)(=O)c2ccccc2)CC1,93%,76.5% (inactive),93% (inactive),89.6% (inactive),75.1% (inactive),-7.74% (inactive),82.8%,75.1%,-2.76% (inactive),-0.18% (inactive)
COc1ccc(C2C(C(=O)c3sc(C)nc3C)=C(O)C(=O)N2CCN2CCOCC2)cc1 (stereo not given),99%,92.5% (inactive),99% (inactive),111% (inactive),102% (inactive),5.41% (inactive),96.3%,102%,0% (inactive),-4.19% (inactive)
Cc1cnc(NC(=O)CSc2nc3ccccc3c(=O)[nH]2)s1,89.5%,93.5% (inactive),89.5% (inactive),76.5% (inactive),93.3% (inactive),10.8% (inactive),82.5%,93.3%,-3.07% (inactive),-6.19% (inactive)
Cc1ccc(S(=O)(=O)N2CCN(S(C)(=O)=O)C2c2ccccc2)cc1 (stereo not given),82%,96% (inactive),82% (inactive),103% (inactive),94.4% (inactive),-12% (inactive),106%,94.4%,0.13% (inactive),0% (inactive)
COc1ccc(CN(C(=O)CNC(=O)c2ccco2)C(C(=O)NC2CCCC2)c2ccco2)cc1 (stereo not given),91%,106% (inactive),91% (inactive),103% (inactive),95.4% (inactive),7.6% (inactive),87.8%,95.4%,-0.39% (inactive),-5.48% (inactive)
O=C1CC(c2cccc(Cl)c2)CC(O)=C1C=NCCCO (stereo not given),102%,90.5% (inactive),102% (inactive),83.7% (inactive),103% (inactive),4.62% (inactive),98.1%,103%,-6.27% (inactive),-0.33% (inactive)
COC(=O)C(CC(C)C)NC(=O)CSc1nc(-c2ccccc2)c(C#N)c(=O)[nH]1 (stereo not given),110%,90% (inactive),110% (inactive),107% (inactive),108% (inactive),7.26% (inactive),100%,108%,-3.12% (inactive),4.1% (inactive)
COc1ccccc1C(=O)n1nc(-c2ccccc2)nc1N,91%,90% (inactive),91% (inactive),110% (inactive),87.9% (inactive),-2.62% (inactive),90.5%,87.9%,-3.29% (inactive),3.77% (inactive)
CCOC(=O)N1CCC2(CC1)CC(=O)c1c(ccc3oc(C(=O)O)c(C)c13)O2,118%,96% (inactive),118% (inactive),111% (inactive),92.3% (inactive),3.56% (inactive),88.7%,92.3%,-0.79% (inactive),-4.55% (inactive)
Cc1cc(NC(=O)COC(=O)C2COc3ccccc3O2)no1 (stereo not given),110%,95.5% (inactive),110% (inactive),104% (inactive),96.7% (inactive),11% (inactive),85.7%,96.7%,-4.61% (inactive),-5% (inactive)
CCn1c(=O)n(CC(=O)NCc2ccccc2OC)c(=O)c2ccccc21,95%,84% (inactive),95% (inactive),87.5% (inactive),101% (inactive),3.65% (inactive),97.4%,101%,0.92% (inactive),-3.06% (inactive)
COC(=O)c1ccc(NC(=O)CN2C(=O)CSC2=O)cc1,104%,93% (inactive),104% (inactive),90.1% (inactive),106% (inactive),12% (inactive),94.4%,106%,-4.67% (inactive),2.3% (inactive)
